Results from different studies.
Each line is one published result; the experiments were not run side by side.
RET V804L: Proto-oncogene tyrosine-protein kinase receptor Ret (RET, Homo sapiens, UniProt P07949, V804L)
RET: Proto-oncogene tyrosine-protein kinase receptor Ret (RET, Homo sapiens, UniProt P07949)
RET V804M: Proto-oncogene tyrosine-protein kinase receptor Ret (RET, Homo sapiens, UniProt P07949, V804M)
RET M918T: Proto-oncogene tyrosine-protein kinase receptor Ret (RET, Homo sapiens, UniProt P07949, M918T)

COc1ncc2cc3ccccc3nc2c1C#N  remaining binding (RET V804L; cell-free assay, competition with immobilised ligand; 5 µM): 94%
COc1cnc(Nc2cccc(S(N)(=O)=O)c2)nc1N1CCN(c2ccccc2)C(=O)C1  remaining binding (RET V804L; binding, competition with immobilised ligand; 1 µM): 98%
Cc1cc(-n2nc(Cc3cc(F)cc(C(F)(F)F)c3)nc2C)ccc1C(N)=O  remaining binding (RET; cell-free assay, competition with immobilised ligand; 1 µM): 96%
CN(c1nccc(-c2cnn3ncccc23)n1)C1CC1  remaining binding (RET V804L; binding; 1 µM): 100%
O=C(NCCCN1CCOCC1)c1ccc(Nc2nccc(-c3cc4ccccc4s3)n2)cc1  remaining binding (RET V804M; binding, competition with immobilised ligand; 1 µM): 81%
CN(C)C(=O)Cn1cc(-c2nc([C@@](C)(c3ccc(-c4cnc(N)nc4)cc3)C3CC3)no2)cn1  remaining binding (RET V804L; cell-free assay, competition with immobilised ligand; 1 µM): 93%
Cc1cnc(Nc2ccc(C(=O)N3CCC(N4CCCC4)CC3)cc2)nc1-c1cc2ccccc2s1  remaining binding (RET V804L; binding, competition with immobilised ligand; 1 µM): 11%
Cc1nccc(COC(=O)N2C[C@@H]3[C@@H](CNC(=O)c4ccc5[nH]nnc5c4)[C@@H]3C2)n1  remaining binding (RET M918T; cell-free assay, competition with immobilised ligand; 1 µM): 100%
CN1CCN(c2ccc(Nc3nccc(-c4cccc([N+](=O)[O-])c4)n3)cc2C(F)(F)F)CC1  remaining binding (RET M918T; binding; 10 µM): 34%
C[C@@H]1CN(c2ccc3ncc(-c4ccc5[nH]nc(C6CC6)c5c4)n3n2)C[C@H](C)O1  remaining binding (RET; binding, competition with immobilised ligand; 0.5 µM): 61%
CNC(=O)[C@@H]1CC[C@@H](n2c(-c3ccc4cnccc4c3)nc3ccc(C(=O)NCc4cccc(C(N)=O)c4)cc32)C1  remaining binding (RET V804L; binding, competition with immobilised ligand; 1 µM): 94%
CC1CCCN1c1nccc(-c2cnn3ncccc23)n1 (centres unmarked)  remaining binding (RET; binding; 1 µM): 100%
N#CC1(c2ccccn2)CCN(Cc2cc(C(=O)N3CCCC3)c(=O)n3ccccc23)CC1  remaining binding (RET M918T; cell-free assay, competition with immobilised ligand; 1 µM): 88%
CCN1CCN(Cc2ccc(C(=O)Nc3ccc(C)c(Oc4ccc5c(c4)CC(=O)N5)c3)cc2C(F)(F)F)CC1  remaining binding (RET; binding, competition with immobilised ligand; 1 µM): 14%
C=CC(=O)N1CCC(C(=O)NCC(=O)N2CCN(c3nc(-c4cnc(N)nc4C(F)F)nc(N4CCOCC4)n3)CC2)CC1  remaining binding (RET; binding, competition with immobilised ligand; 1 µM): 94%
F[C@@H]1CCN(c2nccc(-c3cnn4ncccc34)n2)C1  remaining binding (RET V804M; binding; 1 µM): 72%
O=C(c1ccc(Nc2ncc(Cl)c(-c3cc4ccccc4s3)n2)cc1)N1CCC(N2CCCC2)CC1  remaining binding (RET; binding, competition with immobilised ligand; 1 µM): 25%
C[C@H]1CCN(c2nccc(-c3cnn4ncccc34)n2)C1  remaining binding (RET; binding; 1 µM): 97%
O=C(Nc1c[nH]nc1C(=O)NC1CCNCC1)c1cc(F)cc(F)c1  remaining binding (RET V804L; binding, competition with immobilised ligand; 1 µM): 100%
O=C(NCCCN1CCOCC1)c1ccc(Nc2ncc(Cl)c(-c3ccc(Cl)s3)n2)cc1  remaining binding (RET M918T; binding, competition with immobilised ligand; 1 µM): 15%
CN(C)c1nccc(-c2cnn3ncccc23)n1  remaining binding (RET; binding; 1 µM): 91%
Cn1nc(C(F)(F)F)cc1-c1cnc(N2CCc3cc(S(=O)(=O)Nc4c(F)cc(Cl)cc4F)cc(N4CCCC4=O)c32)nc1  remaining binding (RET V804M; cell-free assay, competition with immobilised ligand; 1 µM): 98%
COc1cnc(Nc2cccc(S(N)(=O)=O)c2)nc1N1CCN(c2ccccc2)CC1  remaining binding (RET V804M; binding, competition with immobilised ligand; 1 µM): 67%
CN(C)c1nccc(-c2cnc3ncccn23)n1  remaining binding (RET; binding; 1 µM): 91%
O=C(N[C@H]1CCCCC/C=C\C2C[C@@]2(C(=O)O)NC(=O)[C@@H]2C[C@@H](Oc3ccncc3)CN2C1=O)OC1CCCC1 (some centres unmarked)  remaining binding (RET V804M; binding, competition with immobilised ligand; 1 µM): 100%
N[C@@H]1CCN(c2nccc(-c3cnn4ncccc34)n2)C1  remaining binding (RET V804L; binding; 1 µM): 94%
O=C(c1ccc(Nc2ncc(Cl)c(-c3ccc(Cl)s3)n2)cc1)N1CCC(N2CCCC2)CC1  remaining binding (RET; binding, competition with immobilised ligand; 1 µM): 15%
O=C(Nc1cccnn1)N1CCC(=Cc2cccc(Oc3ccc(C(F)(F)F)cn3)c2)CC1  remaining binding (RET; cell-free assay, competition with immobilised ligand; 1 µM): 100%
Nc1ncc2c(n1)-c1c([nH]c3ccc(C#CC4CC4)cc13)CCCC2  remaining binding (RET V804L; binding, competition with immobilised ligand; 1 µM): 96%
c1ccc(N2CCN(Cc3nc4ccccc4[nH]3)CC2)nc1  remaining binding (RET; cell-free assay, competition with immobilised ligand; 1 µM): 100%
O=C(c1ccc(Nc2nccc(-c3cc4ccccc4s3)n2)cc1)N1CCC(N2CCCC2)CC1  remaining binding (RET M918T; binding, competition with immobilised ligand; 1 µM): 83%
C[C@@H](c1ccc(-n2cnc3c(N)ncnc32)cc1)N1CCc2nn(C)c(Cc3ccccc3)c2C1=O  remaining binding (RET V804L; binding, competition with immobilised ligand; 0.1 µM): 99%
c1cncc(-c2cccc(Nc3nccc(NC4CCCCC4)n3)c2)c1  remaining binding (RET V804L; binding, competition with immobilised ligand; 10 µM): 10%
CN1CCN(c2ccc(Nc3nccc(-c4ccccc4)n3)cc2C(F)(F)F)CC1  remaining binding (RET V804L; binding; 10 µM): 40%
O=C(NCC1CCOCC1)c1n[nH]cc1NC(=O)c1c(F)cccc1F  remaining binding (RET; binding, competition with immobilised ligand; 1 µM): 98%
